In ChEMBL document CHEMBL3352644, “Selenadiazole derivatives as potent thioredoxin reductase inhibitors that enhance the radiosensitivity of cancer cells” (Eur J Med Chem, 2014):
Converted amounts (≈) assume the structure as drawn. The source made the active and inactive calls. No cut-off for these calls is given here.

What was measured:
A-375 [1] = experiment: Induction of ROS generation in human A375 cells at 8 ug/mL […] by DCF and DHE dye based fluorescence assay; assay type: functional, cell-based
A-375 [2] = experiment: Induction of ROS generation in human A375 cells at 16 ug/mL […] by DCF and DHE dye based fluorescence assay; assay type: functional, cell-based
A-375 [3] = experiment: Induction of ROS generation in human A375 cells at 8 ug/mL incubated for 6 hrs followed by irradiation with 8 Gy X-ray at 37 degC for 12 hrs by DCF and DHE dye based fluorescence assay; assay type: functional, cell-based
Outline: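 A375 cells (4 × 10⁴/well) cultured 24 h, then treated 6 h at 8 or 16 µg/ml or at 2 or 4 µg/ml, and given 0 or 8 Gy X-ray. Loaded with H₂DCF or DHE for 30 min at 37 °C in the dark. Fluorescence read at 485/535 nm (DCF) or 480/610 nm (DHE); % of control.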

A-375 [4] = experiment: Cytotoxicity against human A375 cells after 18 hrs by MTT assay; assay type: functional, cell-based; details: A-375, 18 h
Outline: (§1)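 A375 cells (DMEM, 10% FBS, 37 °C, 5% CO2) seeded at 4 × 10⁴ cells/well and grown to 70–80% confluence. Treated with 0, 1, 2, 4, 8, 16 or 32 µg/ml for 6 h, then given 0 or 8 Gy X-ray (linear accelerator, 1.5 Gy/min), then 12 h more at 37 °C. MTT 4 h, formazan dissolved in DMSO, read at 570 nm; % of control; three repeats.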

A-375 [5] = experiment: Cytotoxicity against human A375 cells incubated for 6 hrs followed by irradiation with 8 Gy X-ray at 37 degC for 12 hrs by MTT assay; assay type: functional, cell-based; details: A-375, light or radiation study; outline: as §1
A-375 [6] = experiment: Induction of cell shrinkage in human A375 cells incubated for 6 hrs followed by irradiation with 8 Gy X-ray at 37 degC for 12 hrs by microscopy; assay type: functional, cell-based
Outline: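 A375 cells in DMEM with 10% FBS, 37 °C, 5% CO2. Pretreated with agent 6 h, then 0 or 8 Gy X-ray from a linear accelerator at 1.5 Gy/min, room temperature. Incubated a further 12 h; morphology imaged.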

A-375 [7] = experiment: Induction of cell morphological changes in human A375 cells incubated for 6 hrs followed by irradiation with 8 Gy X-ray at 37 degC for 12 hrs by microscopy; assay type: functional, cell-based
A-375 [8] = experiment: Induction of apoptosis in human A375 cells assessed as accumulation at subG1 phase at 10 ug/mL incubated for 18 hrs by propidium iodide staining based flow cytometry (reference value: 1.8%); assay type: functional
Outline: (§2)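 A375 cells treated at 10 or 4 µg/ml for 6 h, given 0 or 8 Gy X-ray, then 12 h more. Trypsinized, washed in PBS, fixed overnight in ice-cold 75% ethanol at −20 °C. Stained with propidium iodide, 30 min at 37 °C in the dark; DNA content and sub-G1 population read by flow cytometry.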

A-375 [9] = experiment: Induction of cell cycle arrest in human A375 cells assessed as accumulation at S phase at 10 ug/mL incubated for 18 hrs by propidium iodide staining based flow cytometry (reference value: 37.2%); assay type: functional; outline: as §2
A-375 [10] = experiment: Induction of cell cycle arrest in human A375 cells assessed as accumulation at G1/G0 phase at 10 ug/mL incubated for 18 hrs by propidium iodide staining based flow cytometry (reference value: 48.9%); assay type: functional; outline: as §2
A-375 [11] = experiment: Induction of cell cycle arrest in human A375 cells assessed as accumulation at G2/M phase at 10 ug/mL incubated for 18 hrs by propidium iodide staining based flow cytometry (reference value: 13.9%); assay type: functional; outline: as §2
A-375 [12] = experiment: Induction of apoptosis in human A375 cells assessed as accumulation at subG1 phase at 10 ug/mL incubated for 6 hrs followed by irradiation with 8 Gy X-ray at 37 degC for 12 hrs by propidium iodide staining based flow cytometry (reference value: 2.3%); assay type: functional; outline: as §2
A-375 [13] = experiment: Induction of cell cycle arrest in human A375 cells assessed as accumulation at G1/G0 phase at 10 ug/mL incubated for 6 hrs followed by irradiation with 8 Gy X-ray at 37 degC for 12 hrs by propidium iodide staining based flow cytometry (reference value: 44.9%); assay type: functional; outline: as §2
A-375 [14] = experiment: Induction of cell cycle arrest in human A375 cells assessed as accumulation at S phase at 10 ug/mL incubated for 6 hrs followed by irradiation with 8 Gy X-ray at 37 degC for 12 hrs by propidium iodide staining based flow cytometry (reference value: 7.9%); assay type: functional; outline: as §2
A-375 [15] = experiment: Induction of cell cycle arrest in human A375 cells assessed as accumulation at G2/M phase at 10 ug/mL incubated for 6 hrs followed by irradiation with 8 Gy X-ray at 37 degC for 12 hrs by propidium iodide staining based flow cytometry (reference value: 47.2%); assay type: functional; outline: as §2
A-375 [16] = experiment: Induction of ROS generation in human A375 cells at 16 ug/mL incubated for 6 hrs followed by irradiation with 8 Gy X-ray at 37 degC for 12 hrs by DCF and DHE dye based fluorescence assay

## COc1cc(Cn2c(-c3cc(OC)c(OC)c(OC)c3)nc3ccc(-c4ccc5n[se]nc5c4)cc32)cc(OC)c1OC
A-375 [1]
  Activity: Active
A-375 [2]
  Activity: Active
A-375 [3]
  Activity: Active
A-375 [4]
  IC50: 26.4 µg/mL (≈ 40.9 µM)
A-375 [5]
  IC50: 8 µg/mL (≈ 12.4 µM)
A-375 [6]
  Activity: Active
A-375 [7]
  Activity: Active
A-375 [8]
  Activity: 11.7%
A-375 [9]
  Activity: 21.3%
A-375 [10]
  Activity: 69.3%
A-375 [11]
  Activity: 9.4%
A-375 [12]
  Activity: 57.6%
A-375 [13]
  Activity: 60.5%
A-375 [14]
  Activity: 36.8%
A-375 [15]
  Activity: 2.7%
A-375 [16]
  Activity: Active

## COc1cc(Cn2c(-c3cc(OC)c(OC)c(OC)c3)nc3cc(-c4ccc5n[se]nc5c4)ccc32)cc(OC)c1OC
A-375 [4]
  IC50: 28.3 µg/mL (≈ 43.8 µM)
A-375 [5]
  IC50: 9.2 µg/mL (≈ 14.3 µM)
A-375 [6]
  Activity: Active
A-375 [7]
  Activity: Active
